Broadly, the IC50 is the concentration that gives 50% inhibition. One may read the EC50 as the concentration at which the effect is half-maximal. Higher therefore signals a need for much substance. One may read the half-life as the time needed for the level to fall by half in the phase considered.

These results are taken from ChEMBL document CHEMBL1148460, “Interaction of cycloSal-pronucleotides with cholinesterases from different origins. A structure-activity relationship” (J Med Chem, 2004).

The target in data set [1] is Cholinesterase (Mus musculus, UniProt Q03311). As to the kind of experiment: Inhibitory activity towards mouse butyrylcholinesterase. A digest of the protocol:
(§1)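 Modified Rappaport assay following acetylcholine chloride hydrolysis to acetic acid, with m-nitrophenol indicator in phosphate buffer at pH 7.8 and NaCl. The compound is added in DMSO, and the reaction is started with serum (human, mouse or calf). A420 is read at 25 °C at 0 and 5 min. Final inhibitor is 0.1, 0.5, 1, 5, 10, 30 and 50 µM. IC50 is interpolated from ΔE plots in the pseudolinear region.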

In data set [2] the target is Cholinesterase (Homo sapiens, UniProt P06276). In words: Inhibitory activity towards human butyrylcholinesterase. The procedure, abridged: as §1
For data set [3], the target named is Acetylcholinesterase (Electrophorus electricus, UniProt O42275). In words: Inhibitory activity towards Electrophorus electricus acetylcholinesterase.
Data set [4] has as its target T1, Acetylcholinesterase (Bos taurus, UniProt P23795).
T1 sequence (P23795 whole entry): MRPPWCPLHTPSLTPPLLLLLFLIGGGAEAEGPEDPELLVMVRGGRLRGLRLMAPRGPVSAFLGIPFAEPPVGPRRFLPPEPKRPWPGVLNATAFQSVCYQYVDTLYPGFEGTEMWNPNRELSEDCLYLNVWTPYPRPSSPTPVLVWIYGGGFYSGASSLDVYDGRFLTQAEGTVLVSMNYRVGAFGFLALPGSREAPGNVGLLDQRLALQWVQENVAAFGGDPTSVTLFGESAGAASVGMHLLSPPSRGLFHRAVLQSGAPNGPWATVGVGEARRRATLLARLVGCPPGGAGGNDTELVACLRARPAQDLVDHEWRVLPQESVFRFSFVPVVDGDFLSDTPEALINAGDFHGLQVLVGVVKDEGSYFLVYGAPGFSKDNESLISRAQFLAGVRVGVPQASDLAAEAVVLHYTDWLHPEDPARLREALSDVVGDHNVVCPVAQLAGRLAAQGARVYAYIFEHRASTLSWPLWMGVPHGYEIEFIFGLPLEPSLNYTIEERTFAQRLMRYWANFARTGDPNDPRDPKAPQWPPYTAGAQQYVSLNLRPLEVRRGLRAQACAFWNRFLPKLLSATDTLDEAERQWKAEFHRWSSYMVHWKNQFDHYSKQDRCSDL
As to the kind of experiment: Inhibitory activity towards beef erythrocytes acetylcholinesterase.

The target in data set [5] is T1, Acetylcholinesterase. In words: Inhibitory activity towards calf serum acetylcholinesterase. The procedure, abridged:
as §1

Data set [6] deals with L1210. As to the kind of experiment: Antitumor activity tested in L1210 cells. It counts as functional, cell-based. As to conditions: Mus musculus.
In data set [7] the test system is CCRF-CEM. As to the kind of experiment: Anti-HIV-1 activity tested in human lymphocytic CEM cells. It counts as functional, cell-based.
For data set [8], the system named is Vero. In words: Anti-HSV-1 activity tested in Vero cells. In kind it is functional, cell-based. As to conditions: Chlorocebus sabaeus.
In data set [9] the test system is Human gammaherpesvirus 4. As to the kind of experiment: Anti-EBV activity blocking EBV-DNA synthesis. In kind it is functional, organism-based.
For data set [10], the system named is CCRF-CEM. In words: Anti-HIV-2 activity tested in human lymphocytic CEM cells. In kind it is functional, cell-based.
Data set [11] is described as follows: Half-life was determined. It counts as ADME. The following applies: human.

Cholinesterase (Homo sapiens, UniProt P06276), sequence (P06276 whole entry): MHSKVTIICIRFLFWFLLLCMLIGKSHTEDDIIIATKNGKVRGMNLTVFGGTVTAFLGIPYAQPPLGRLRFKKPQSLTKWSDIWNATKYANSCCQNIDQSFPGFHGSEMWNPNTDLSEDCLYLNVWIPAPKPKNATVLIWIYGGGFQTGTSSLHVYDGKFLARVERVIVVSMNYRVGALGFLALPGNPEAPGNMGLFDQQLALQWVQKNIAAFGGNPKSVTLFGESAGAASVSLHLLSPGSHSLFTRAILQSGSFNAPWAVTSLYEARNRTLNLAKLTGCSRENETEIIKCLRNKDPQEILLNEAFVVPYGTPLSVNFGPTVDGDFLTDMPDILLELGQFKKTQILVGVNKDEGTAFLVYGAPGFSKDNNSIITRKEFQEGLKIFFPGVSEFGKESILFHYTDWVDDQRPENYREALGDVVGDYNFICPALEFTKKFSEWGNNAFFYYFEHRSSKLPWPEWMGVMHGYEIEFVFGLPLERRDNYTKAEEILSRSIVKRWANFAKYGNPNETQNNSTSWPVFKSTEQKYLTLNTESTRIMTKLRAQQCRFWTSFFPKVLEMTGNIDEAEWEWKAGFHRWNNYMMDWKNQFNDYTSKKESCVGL
Acetylcholinesterase (Electrophorus electricus, UniProt O42275), sequence (O42275 whole entry): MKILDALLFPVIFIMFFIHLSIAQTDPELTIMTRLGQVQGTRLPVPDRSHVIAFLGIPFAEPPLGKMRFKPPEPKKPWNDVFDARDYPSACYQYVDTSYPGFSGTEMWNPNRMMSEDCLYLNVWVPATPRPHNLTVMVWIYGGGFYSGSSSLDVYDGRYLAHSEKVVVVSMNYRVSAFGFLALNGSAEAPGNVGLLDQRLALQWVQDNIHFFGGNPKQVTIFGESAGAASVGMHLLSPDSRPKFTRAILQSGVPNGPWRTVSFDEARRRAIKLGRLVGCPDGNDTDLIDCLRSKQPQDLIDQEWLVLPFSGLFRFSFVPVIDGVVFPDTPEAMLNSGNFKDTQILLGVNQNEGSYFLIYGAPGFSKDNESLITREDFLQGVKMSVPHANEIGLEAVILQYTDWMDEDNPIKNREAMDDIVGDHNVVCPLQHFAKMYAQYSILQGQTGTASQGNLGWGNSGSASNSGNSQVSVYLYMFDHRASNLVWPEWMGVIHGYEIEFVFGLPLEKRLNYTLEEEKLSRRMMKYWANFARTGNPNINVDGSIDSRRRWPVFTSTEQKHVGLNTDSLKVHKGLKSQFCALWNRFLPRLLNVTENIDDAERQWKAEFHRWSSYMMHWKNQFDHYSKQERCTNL
Cholinesterase (Mus musculus, UniProt Q03311), sequence (Q03311 whole entry): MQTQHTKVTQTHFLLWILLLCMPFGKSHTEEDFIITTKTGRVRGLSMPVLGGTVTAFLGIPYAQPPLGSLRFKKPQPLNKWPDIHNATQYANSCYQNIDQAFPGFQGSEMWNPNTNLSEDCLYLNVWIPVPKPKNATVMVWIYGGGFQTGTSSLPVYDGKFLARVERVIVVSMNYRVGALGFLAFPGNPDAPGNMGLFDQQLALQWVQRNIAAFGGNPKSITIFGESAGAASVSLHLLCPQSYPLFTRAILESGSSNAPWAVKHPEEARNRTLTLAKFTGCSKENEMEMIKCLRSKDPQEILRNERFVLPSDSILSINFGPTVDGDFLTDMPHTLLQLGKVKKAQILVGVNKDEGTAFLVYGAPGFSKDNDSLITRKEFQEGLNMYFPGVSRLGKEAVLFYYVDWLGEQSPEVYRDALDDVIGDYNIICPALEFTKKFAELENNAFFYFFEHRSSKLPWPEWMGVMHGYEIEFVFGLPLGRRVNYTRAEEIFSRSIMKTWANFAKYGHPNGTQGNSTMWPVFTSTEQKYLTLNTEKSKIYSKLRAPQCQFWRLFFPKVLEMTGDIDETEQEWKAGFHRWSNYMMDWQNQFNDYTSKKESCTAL

As for `Cc1cccc2c1OP(=O)(OC[C@@H]1C[C@H](F)[C@H](n3cnc4c(N)ncnc43)O1)OC2` (stereo not given in full), the IC50 in data set [1] is greater than 50 µM; in [2] it was 5 µM; in data set [3], greater than 50 µM; in data set [4], greater than 50 µM; in data set [5], greater than 50 µM.
Turning to `Cc1cccc2c1O[P@@](=O)(OC[C@H]1O[C@@H](n3cc(F)c(=O)[nH]c3=O)C[C@@H]1O)OC2`, the IC50 in data set [3] is greater than 50 µM. For the same molecule, a half-maximal effect in data set [6] (EC50) was put at 0.04 µM.
In data set [7], `Cc1cccc2c1O[P@@](=O)(OC[C@@H]1C=C[C@H](n3cc(C)c(=O)[nH]c3=O)O1)OC2` had an EC50 of 0.08 µM. Moreover, the IC50 in data set [1], in data set [2], in [3], in data set [4] and in data set [5] was greater than 50 µM throughout.
Regarding `Cc1cccc2c1OP(=O)(OC[C@H](CO)OCn1cnc3c(O)nc(N)nc31)OC2` (stereo not given in full), the IC50 in data set [2] and in data set [3] was greater than 50 µM throughout. For the same molecule, the midpoint of the response in [8], the EC50, lay at 3.3 µM.
For the molecule `Cc1cccc2c1OP(=O)(OC[C@H]1O[C@@H](N3CC(/C=C/Br)C(=O)NC3=O)C[C@@H]1O)OC2` (stereo not given in full), the IC50 in data set [2] and in data set [3] was greater than 50 µM throughout. The molecule further registered an EC50 in data set [9] of 4.1 µM.
For `Cc1cccc2c1OP(=O)(OC[C@H]1O[C@@H](n3cc(F)c(=O)[nH]c3=O)C[C@@H]1O)OC2` (stereo not given in full), the IC50 in data set [2] is greater than 50 µM; in [3], greater than 50 µM; in data set [6] it was 0.04 µM.
With `Cc1cccc2c1OP(=O)(OCC(CO)CCn1cnc3c(O)nc(N)nc31)OC2` (stereo not given), the IC50 in data set [2] and in data set [3] was greater than 50 µM in each case. It took 17.7 µM to reach a half-maximal effect in data set [8] (EC50).
As for `Cc1cn(C2C=CC(COP3(=O)OCc4cccc(CCC(=O)OC(C)(C)C)c4O3)O2)c(=O)[nH]c1=O` (stereo not given), the IC50 is 3.4 µM in [2] and greater than 50 µM in [3]. Besides, the EC50 in data set [10] was 0.33 µM.
Molecule `Cc1cccc2c1OP(=O)(OCC1C=CC(n3cnc4c(N)ncnc43)O1)OC2` (stereo not given) showed an EC50 in data set [7] of 0.065 µM. In addition, the IC50 in data set [1] is 10.5 µM; in [2] it was 1.2 µM; in data set [3] it was greater than 50 µM; in data set [4], greater than 50 µM; in [5], greater than 50 µM.
Turning to `Cc1cccc2c1O[P@@](=O)(OC[C@@H](CO)OCn1cnc3c(O)nc(N)nc31)OC2`, the IC50 in data set [2] and in [3] was greater than 50 µM each time. For the same molecule, the EC50 in [9] turned out to be 3.29 µM.
Molecule `Cc1cccc2c1OP(=O)(OCC1CCC(n3cnc4c(N)ncnc43)O1)OC2` (stereo not given) displayed an EC50 in data set [7] of 0.047 µM. Moreover, the IC50 in data set [1] is 2.35 µM; in data set [2] it was 0.91 µM; in data set [3], greater than 50 µM; in data set [4] it was greater than 50 µM; in [5], greater than 50 µM.
As for `Cc1cccc2c1OP(=O)(OCCOCn1cnc3c(O)nc(N)nc31)OC2` (stereo not given), the IC50 in [2] and in data set [3] was greater than 50 µM throughout. The molecule also had an EC50 in [8] of 0.15 µM.
`Cc1cn(C2C=CC(COP3(=O)OCc4c(F)c(C(C)(C)C)cc(C(C)(C)C)c4O3)O2)c(=O)[nH]c1=O` (stereo not given) displayed an EC50 in data set [7] of 0.16 µM. Moreover, the results for the half-inhibitory concentration (IC50) in [2] and in data set [3] were 48 µM and greater than 50 µM, respectively. In [11], the half-life was 6.2 h.
`Cc1cccc2c1OP(=O)(OCC1OC(n3cc(C)c(=O)[nH]c3=O)CC1N=[N+]=[N-])OC2` (stereo not given): in data set [7], a half-maximal effect (EC50) was put at 0.006 µM. In addition, the IC50 in [1] is greater than 50 µM; in data set [2], 40 µM; in data set [3], greater than 50 µM; in [4], greater than 50 µM; in data set [5] it was greater than 50 µM.
Take `Cc1cccc2c1O[P@](=O)(OC[C@H]1OC(n3cc(F)c(=O)[nH]c3=O)C[C@@H]1O)OC2` (single isomer, unassigned): the IC50 in data set [2] and in [3] was greater than 50 µM in each case. The same molecule yielded an EC50 in data set [6] of 0.044 µM.
For `Cc1cccc2c1O[P@](=O)(OC[C@@H]1C=CC(n3cc(C)c(=O)[nH]c3=O)O1)OC2` (single isomer, unassigned), in data set [7], the EC50 was 0.42 µM. For the same molecule, the IC50 in data set [1] is no less than 5 µM; in data set [2], 0.24 µM; in [3], greater than 50 µM; in [4], greater than 50 µM; in [5] it was greater than 50 µM.
